The results in this text go back to ChEMBL document CHEMBL2406990, “Guanidine alkaloids from Plumbago zeylanica” (J Nat Prod, 2013).

The test system of experiment [1] is MDA-MB-231. In words: Cytotoxicity against human MDA-MB-231 cells after 72 hrs by SRB assay. Type of experiment: functional, cell-based. As to conditions: MDA-MB-231, 72 h. A digest of the protocol:
(§1)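 Cells seeded and left 24 h, then exposed to serial dilutions of compound (top concentration 100 μM). Incubation 72 h at 37 °C in humidified 5% CO2. Fixed with 10% trichloroacetic acid (4 °C, 1 h), water-washed, dried, stained 15 min with 0.4% SRB in 1% acetic acid. Unbound dye removed with 1% acetic acid, bound dye taken up in 10 mM Tris base, A510 read. Triplicate, IC50.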
For orientation: The SRB assay estimates cell density from bound dye.

Experiment [2] has as its system PANC-1. Nature of the experiment: Cytotoxicity against human PANC1 cells after 72 hrs by SRB assay. It is filed as functional, cell-based. To be noted: PANC-1, 72 h. A digest of the protocol:
as §1

Molecules are shown by their SMILES.

Usually IC50 stands for the concentration needed to halve the response being measured. Low readings indicate inhibition by little substance, high ones a need for much substance.

For the compound `CC(C)=C[C@@H]1C[C@@H](C(=O)O)[C@@H]2CN(CC(O)CCO[C@H]3OC[C@@H](O)[C@H](O)[C@H]3O)C(=N)N12` (stereo partly drawn), the half-inhibitory concentration (IC50) in experiment [1] and in experiment [2] was more than 10 µM each time.

For `CC1=C[C@@H](C[C@@H](C(=O)O)[C@@H]2CN(CC(O)CCO[C@H]3OC[C@@H](O)[C@H](O)[C@H]3O)C(=N)N2)OC1=O` (stereo partly drawn), the IC50 in experiment [1] and in experiment [2] was more than 10 µM in each case.

Turning to `CC(C)(O)CCC[C@@H](C(=O)O)[C@@H]1CNC(=N)N1`, the IC50 in experiment [1] and in experiment [2] was more than 10 µM in each case.

`CC(C)=CCC[C@@H](C(=O)O)[C@@H]1CNC(=N)N1`: the IC50 in experiment [1] and in experiment [2] was more than 10 µM throughout.

Turning to `C/C(=C\CC[C@@H](C(=O)O)[C@@H]1CNC(=N)N1)CO`, the IC50 in experiment [1] and in experiment [2] was more than 10 µM each time.

For the compound `CC(C)=C[C@@H]1C[C@@H](C(=O)O)[C@@H]2CNC(=N)N12`, the 50% inhibitory concentration (IC50) in experiment [1] and in experiment [2] was more than 10 µM throughout.

For the compound `CC1=C[C@@H](C[C@@H](C(=O)O)[C@@H]2CNC(=N)N2)OC1=O`, the IC50 in experiment [1] and in experiment [2] was more than 10 µM in each case.

On to `CC(C)=CCC[C@@H](C(=O)O)[C@@H]1CN(CC(O)CCO)C(=N)N1` (stereo partly drawn), for which the IC50 in experiment [1] and in experiment [2] was more than 10 µM throughout.

On to `C/C(=C\CC[C@@H](C(=O)O)[C@@H]1CN(CC(O)CCO)C(=N)N1)CO` (stereo partly drawn), for which the concentration for half-maximal inhibition (IC50) in experiment [1] and in experiment [2] was more than 10 µM each time.

Take `CC(C)=C[C@@H]1C[C@@H](C(=O)O)[C@@H]2CN(CC(O)CCO)C(=N)N12` (stereo partly drawn): the half-maximal inhibitory concentration (IC50) in experiment [1] and in experiment [2] was more than 10 µM throughout.

As for `CC1=C[C@@H](C[C@@H](C(=O)O)[C@@H]2CN(CC(O)CCO)C(=N)N2)OC1=O` (stereo partly drawn), the IC50 in experiment [1] and in experiment [2] was more than 10 µM in each case.

In the case of `CC(C)=CCC[C@@H](C(=O)O)[C@@H]1CN(CC(O)CCO[C@H]2OC[C@@H](O)[C@H](O)[C@H]2O)C(=N)N1` (stereo partly drawn), the IC50 in experiment [1] and in experiment [2] was more than 10 µM throughout.

As for `C/C(=C\CC[C@@H](C(=O)O)[C@@H]1CN(CC(O)CCO[C@H]2OC[C@@H](O)[C@H](O)[C@H]2O)C(=N)N1)CO` (stereo partly drawn), the half-maximal inhibitory concentration (IC50) in experiment [1] and in experiment [2] was more than 10 µM each time.

On to `CC(=O)O[C@H]1C(=O)[C@@]2(C)[C@H]([C@H](OC(=O)c3ccccc3)[C@]3(O)C[C@H](OC(=O)[C@H](O)[C@@H](NC(=O)c4ccccc4)c4ccccc4)C(C)=C1C3(C)C)[C@]1(OC(C)=O)CO[C@@H]1C[C@@H]2O` [PACLITAXEL], for which the half-maximal inhibitory concentration (IC50) in experiment [1] and in experiment [2] was less than 1 µM throughout.
